Reference: ChEMBL document CHEMBL4354873, “Rationally Designed Small-Molecule Inhibitors Targeting an Unconventional Pocket on the TLR8 Protein-Protein Interface” (J Med Chem, 2020)
The source made the active and inactive calls. The rule behind the calls is not given here.

Tests used:
[1] = target: T1, Toll-like receptor 8 (Homo sapiens) (UniProt Q9NR97); assay: Inhibition of TLR8 in human monocytes assessed as reduction in R848-induced IL6 production measured after 24 hrs by ELISA; type: cell-based
T1 sequence (whole entry): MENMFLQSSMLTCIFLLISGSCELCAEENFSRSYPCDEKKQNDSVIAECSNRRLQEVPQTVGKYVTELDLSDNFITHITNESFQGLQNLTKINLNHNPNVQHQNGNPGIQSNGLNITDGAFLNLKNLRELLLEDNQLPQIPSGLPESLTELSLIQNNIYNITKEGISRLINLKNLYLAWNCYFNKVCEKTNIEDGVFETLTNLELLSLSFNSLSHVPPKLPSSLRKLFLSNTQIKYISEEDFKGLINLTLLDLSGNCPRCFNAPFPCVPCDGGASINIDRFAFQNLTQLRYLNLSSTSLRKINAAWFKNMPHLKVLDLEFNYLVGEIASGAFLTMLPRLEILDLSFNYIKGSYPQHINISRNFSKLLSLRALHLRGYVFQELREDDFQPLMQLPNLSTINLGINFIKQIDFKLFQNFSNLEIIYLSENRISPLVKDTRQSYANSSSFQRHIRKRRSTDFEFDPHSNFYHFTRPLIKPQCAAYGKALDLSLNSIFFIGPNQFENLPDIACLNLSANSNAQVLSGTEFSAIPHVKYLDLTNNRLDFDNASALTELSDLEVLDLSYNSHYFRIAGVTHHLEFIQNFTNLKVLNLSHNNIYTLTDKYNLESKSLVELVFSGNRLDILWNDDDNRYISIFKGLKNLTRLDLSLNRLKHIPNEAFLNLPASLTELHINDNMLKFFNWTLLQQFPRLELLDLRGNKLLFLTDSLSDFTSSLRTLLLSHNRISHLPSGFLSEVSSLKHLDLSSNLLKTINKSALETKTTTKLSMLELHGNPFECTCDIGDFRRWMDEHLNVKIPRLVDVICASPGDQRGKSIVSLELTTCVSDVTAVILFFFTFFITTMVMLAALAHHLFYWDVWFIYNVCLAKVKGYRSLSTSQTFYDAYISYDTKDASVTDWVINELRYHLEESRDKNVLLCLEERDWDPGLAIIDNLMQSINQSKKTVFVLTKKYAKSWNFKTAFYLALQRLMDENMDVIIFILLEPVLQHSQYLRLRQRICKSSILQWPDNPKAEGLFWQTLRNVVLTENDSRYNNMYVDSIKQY
Method in brief: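 Human monocyte cell lines in RPMI 1640 with 10% FBS and 0.05 mM 2-mercaptoethanol, 1 × 10⁶/well, 24 h. After PBS washes, fresh RPMI added with R848 1 µg/mL and varying compound concentrations for 24 h. Supernatant TNF-α, IL-6 and IL-1β measured by ELISA.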

[2] = target: T2, Toll-like receptor 7 (Homo sapiens) (UniProt Q9NYK1); assay: Effect on TLR7-mediated signaling in human PBMC assessed as change in basal TNFalpha secretion up to 20 uM measured after 24 hrs by ELISA
T2 sequence (whole entry): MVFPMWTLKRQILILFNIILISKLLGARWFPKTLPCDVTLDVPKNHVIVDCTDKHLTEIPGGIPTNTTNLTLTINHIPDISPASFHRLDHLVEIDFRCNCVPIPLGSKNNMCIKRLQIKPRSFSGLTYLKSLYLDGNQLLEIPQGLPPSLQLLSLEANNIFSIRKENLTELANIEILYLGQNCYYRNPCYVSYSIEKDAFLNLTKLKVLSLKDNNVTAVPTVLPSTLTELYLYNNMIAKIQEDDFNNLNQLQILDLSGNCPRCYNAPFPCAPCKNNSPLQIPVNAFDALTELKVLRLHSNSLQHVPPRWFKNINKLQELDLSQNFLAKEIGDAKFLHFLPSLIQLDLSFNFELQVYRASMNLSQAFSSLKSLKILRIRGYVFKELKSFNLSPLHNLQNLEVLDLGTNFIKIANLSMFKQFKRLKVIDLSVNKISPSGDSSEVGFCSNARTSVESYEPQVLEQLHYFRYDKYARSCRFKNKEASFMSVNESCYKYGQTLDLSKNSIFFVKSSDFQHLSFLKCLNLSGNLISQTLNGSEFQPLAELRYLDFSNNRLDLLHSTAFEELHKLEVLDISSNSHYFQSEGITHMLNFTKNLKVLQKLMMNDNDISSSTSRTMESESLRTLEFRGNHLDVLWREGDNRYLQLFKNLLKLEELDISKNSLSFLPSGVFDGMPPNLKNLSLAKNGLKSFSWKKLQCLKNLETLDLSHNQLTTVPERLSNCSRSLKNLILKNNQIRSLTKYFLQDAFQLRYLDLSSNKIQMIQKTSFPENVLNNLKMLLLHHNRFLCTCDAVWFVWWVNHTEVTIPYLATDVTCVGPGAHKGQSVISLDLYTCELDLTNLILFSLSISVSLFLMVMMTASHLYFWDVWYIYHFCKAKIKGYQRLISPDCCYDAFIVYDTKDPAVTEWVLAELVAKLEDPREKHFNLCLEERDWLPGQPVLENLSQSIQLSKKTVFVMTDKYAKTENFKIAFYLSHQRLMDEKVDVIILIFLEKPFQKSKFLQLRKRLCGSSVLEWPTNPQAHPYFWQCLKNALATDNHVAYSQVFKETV

[3] = target: T1, Toll-like receptor 8 (Homo sapiens); assay: Inhibition of TLR8 in human monocytes assessed as reduction in R848-induced phosphorylated IRAK4 expression measured after 2 hrs by Western blot analysis; type: cell-based
Method in brief: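 Monocyte cell lines, 2 × 10⁶/well, differentiated with PMA 100 ng/mL for 24 h. After washes, cells in unsupplemented RPMI received R848 1 µg/mL with varying compound concentrations for 2 h. Nuclear/cytoplasmic fractions extracted and resolved on 10% SDS-PAGE. Blots probed for p65, TRAF3 and p-IRAK4 (1:1000); lamin A/C (nuclear) and β-actin (cytoplasmic) as loading controls.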

[4] = target: T2, Toll-like receptor 7 (Homo sapiens); assay: Inhibition of human TLR7 expressed in HEK-Blue cells assessed as inhibition of R848-induced NF-kappaB activation at 20 uM measured after 24 hrs by quanti-blue based SEAP reporter gene assay; type: cell-based
Method in brief: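 HEK-Blue SEAP format: 4 × 10⁴ cells/well in DMEM with ligand plus compound, 24 h at 37 °C. Supernatant mixed with QUANTI-Blue up to 1 h, then A620 read. Ligands: Pam3CSK4 100 ng/mL (TLR1/2), Pam2CSK4 100 ng/mL (TLR2/6), poly(I:C) 5 µg/mL (TLR3), LPS 20 ng/mL (TLR4), flagellin 50 ng/mL (TLR5), R848 1 µg/mL (TLR7), R848 2 µg/mL (TLR8), ODN2006 0.5 µM (TLR9). Mean ± s.d.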

[5] = target: T1, Toll-like receptor 8 (Homo sapiens); assay: Inhibition of human TLR8 expressed in HEK-Blue cells assessed as inhibition of ssRNA06-induced NF-kappaB activation measured after 24 hrs by quanti-blue based SEAP reporter gene assay; type: cell-based
Method in brief: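 HEK-Blue TLR8 cells, 4 × 10⁴/well, stimulated with ssRNA06 in the presence of varying compound concentrations for 24 h at 37 °C. SEAP read with QUANTI-Blue at 620 nm. Normalized so ligand-treated cells are 100% activation and untreated cells 0%.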

- inhibition [1]: Dose-dependent effect
- Activity [2]: inactive
- inhibition [3]: Dose-dependent effect
- inhibition [4]: inactive
- inhibition [5]: Dose-dependent effect
Compound: CSc1nnc(CCCO)n1-c1cc(C)c(C)c(C)c1
